Measured values: the M2OR odorant receptor database
Where a chain is given by its changes, count along the chain named.

Assays:
Details in all cases: stereoisomer not certain
O10R2 I170L = tested on: T1, O10R2 I170L
T1 sequence (whole entry): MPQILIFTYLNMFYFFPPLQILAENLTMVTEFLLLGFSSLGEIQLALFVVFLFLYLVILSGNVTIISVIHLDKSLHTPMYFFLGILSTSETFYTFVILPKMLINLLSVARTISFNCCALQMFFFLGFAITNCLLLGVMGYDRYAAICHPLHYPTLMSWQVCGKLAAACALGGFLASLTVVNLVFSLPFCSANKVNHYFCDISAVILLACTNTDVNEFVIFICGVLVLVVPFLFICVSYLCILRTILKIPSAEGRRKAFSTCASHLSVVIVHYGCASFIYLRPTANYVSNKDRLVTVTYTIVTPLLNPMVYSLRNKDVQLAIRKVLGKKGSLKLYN
How it was run: (§1)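 Assay methods differ from source to source, frequently being transient luciferase assays in mammalian cell lines. For each receptor–molecule pair, the label responsive (active) applies when the original authors judged the measured signal statistically different from baseline, and non-responsive (inactive) applies otherwise.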

O10T2 I137M = tested on: T2, O10T2 I137M
T2 sequence (whole entry): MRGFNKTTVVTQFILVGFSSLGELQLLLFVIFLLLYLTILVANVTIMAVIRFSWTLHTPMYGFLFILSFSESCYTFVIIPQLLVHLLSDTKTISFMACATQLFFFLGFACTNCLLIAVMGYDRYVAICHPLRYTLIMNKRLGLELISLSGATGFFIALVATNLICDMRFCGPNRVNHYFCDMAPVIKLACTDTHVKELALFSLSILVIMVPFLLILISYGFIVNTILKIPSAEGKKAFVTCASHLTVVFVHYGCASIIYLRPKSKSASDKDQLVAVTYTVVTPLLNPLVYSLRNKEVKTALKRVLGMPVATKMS
How it was run: as §1

O10V1 Q123R = tested on: T3, O10V1 Q123R
T3 sequence (whole entry): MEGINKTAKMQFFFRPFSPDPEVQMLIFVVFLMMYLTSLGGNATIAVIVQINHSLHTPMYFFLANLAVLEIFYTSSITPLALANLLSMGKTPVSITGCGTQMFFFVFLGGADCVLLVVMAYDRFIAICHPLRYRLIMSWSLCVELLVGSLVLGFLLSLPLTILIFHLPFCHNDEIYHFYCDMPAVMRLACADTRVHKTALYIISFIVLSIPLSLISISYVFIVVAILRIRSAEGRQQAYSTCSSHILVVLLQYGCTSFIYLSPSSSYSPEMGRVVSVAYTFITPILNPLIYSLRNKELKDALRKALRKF
How it was run: as §1

O10X1 N4T R181S = tested on: T4, O10X1 N4T R181S
T4 sequence (whole entry): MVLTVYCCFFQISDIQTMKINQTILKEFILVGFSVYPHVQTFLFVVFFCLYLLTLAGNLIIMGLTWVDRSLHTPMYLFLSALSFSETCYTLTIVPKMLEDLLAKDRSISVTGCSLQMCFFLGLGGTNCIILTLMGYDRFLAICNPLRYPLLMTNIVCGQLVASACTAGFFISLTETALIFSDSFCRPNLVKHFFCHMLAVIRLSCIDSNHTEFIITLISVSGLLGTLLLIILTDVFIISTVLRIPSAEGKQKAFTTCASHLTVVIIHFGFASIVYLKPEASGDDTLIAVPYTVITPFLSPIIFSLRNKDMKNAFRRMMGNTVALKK
How it was run: as §1

O11G2 F3I I99N V116I = tested on: T5, O11G2 F3I I99N V116I
T5 sequence (whole entry): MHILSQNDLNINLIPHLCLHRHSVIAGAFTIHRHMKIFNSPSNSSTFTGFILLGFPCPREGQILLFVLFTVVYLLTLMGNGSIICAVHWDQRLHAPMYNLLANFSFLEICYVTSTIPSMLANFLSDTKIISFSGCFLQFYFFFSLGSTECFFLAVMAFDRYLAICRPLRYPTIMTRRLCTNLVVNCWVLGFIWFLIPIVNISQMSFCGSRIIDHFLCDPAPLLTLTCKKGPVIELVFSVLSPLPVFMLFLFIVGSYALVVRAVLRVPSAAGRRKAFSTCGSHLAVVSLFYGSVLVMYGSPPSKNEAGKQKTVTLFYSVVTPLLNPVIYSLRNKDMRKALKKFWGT
How it was run: as §1

O11H1 M240V = tested on: T6, O11H1 M240V
T6 sequence (whole entry): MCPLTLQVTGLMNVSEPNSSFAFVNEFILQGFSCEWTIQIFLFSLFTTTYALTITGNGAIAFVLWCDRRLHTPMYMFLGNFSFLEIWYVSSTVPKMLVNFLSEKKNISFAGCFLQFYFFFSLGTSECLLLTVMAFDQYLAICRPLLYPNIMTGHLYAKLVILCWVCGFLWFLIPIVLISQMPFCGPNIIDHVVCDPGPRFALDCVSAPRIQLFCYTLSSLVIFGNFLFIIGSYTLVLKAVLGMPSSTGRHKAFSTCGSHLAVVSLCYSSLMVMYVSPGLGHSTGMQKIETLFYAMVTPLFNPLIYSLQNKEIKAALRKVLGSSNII
How it was run: as §1

O11H6 I107T = tested on: T7, O11H6 I107T
T7 sequence (whole entry): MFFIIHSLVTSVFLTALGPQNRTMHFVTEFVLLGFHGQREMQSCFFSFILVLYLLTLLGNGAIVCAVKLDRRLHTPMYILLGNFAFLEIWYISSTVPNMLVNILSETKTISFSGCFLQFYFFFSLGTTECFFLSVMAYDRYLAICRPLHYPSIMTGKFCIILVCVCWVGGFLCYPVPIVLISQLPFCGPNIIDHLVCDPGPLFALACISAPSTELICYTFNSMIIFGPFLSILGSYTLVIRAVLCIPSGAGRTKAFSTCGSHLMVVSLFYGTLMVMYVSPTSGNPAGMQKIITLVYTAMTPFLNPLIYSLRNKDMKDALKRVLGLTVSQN
How it was run: as §1

O11HC C156Y V240M = tested on: T8, O11HC C156Y V240M
T8 sequence (whole entry): T6 sequence (whole entry) with S33T, R68W, V240M
How it was run: as §1

O12D2 S104F = tested on: T9, O12D2 S104F
T9 sequence (whole entry): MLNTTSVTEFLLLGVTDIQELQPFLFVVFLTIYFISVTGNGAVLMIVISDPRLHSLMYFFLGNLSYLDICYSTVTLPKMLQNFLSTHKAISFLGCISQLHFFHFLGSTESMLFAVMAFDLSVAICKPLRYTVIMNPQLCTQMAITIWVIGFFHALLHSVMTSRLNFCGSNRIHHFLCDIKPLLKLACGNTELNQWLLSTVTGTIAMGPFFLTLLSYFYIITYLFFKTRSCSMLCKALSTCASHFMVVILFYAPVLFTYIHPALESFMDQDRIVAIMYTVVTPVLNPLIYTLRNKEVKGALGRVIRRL
How it was run: as §1

O13C2 H6Q = tested on: T10, O13C2 H6Q
T10 sequence (whole entry): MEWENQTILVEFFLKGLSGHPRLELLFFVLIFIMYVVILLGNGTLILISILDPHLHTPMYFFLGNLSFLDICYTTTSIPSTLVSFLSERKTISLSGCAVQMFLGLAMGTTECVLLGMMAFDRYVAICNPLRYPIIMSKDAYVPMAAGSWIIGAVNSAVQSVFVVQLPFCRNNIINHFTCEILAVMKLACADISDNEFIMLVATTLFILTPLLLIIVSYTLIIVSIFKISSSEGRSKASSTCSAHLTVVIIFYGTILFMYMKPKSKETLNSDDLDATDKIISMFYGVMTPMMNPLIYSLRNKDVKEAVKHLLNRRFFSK
How it was run: as §1

Measured: odorant receptor agonist call

CCCCCCC=CCCC=O
inactive: O10R2 I170L | O10T2 I137M | O10V1 Q123R | O10X1 N4T R181S | O11G2 F3I I99N V116I | O11H1 M240V | O11H6 I107T | O11HC C156Y V240M | O12D2 S104F | O13C2 H6Q

CCCC(S)CCOC(C)=O (stereo not given)
inactive: O10R2 I170L | O10T2 I137M | O10V1 Q123R | O10X1 N4T R181S | O11G2 F3I I99N V116I | O11H1 M240V | O11H6 I107T | O11HC C156Y V240M | O12D2 S104F | O13C2 H6Q

CCC1OC(=O)C(O)=C1C (stereo not given)
inactive: O10R2 I170L | O10T2 I137M | O10V1 Q123R | O10X1 N4T R181S | O11G2 F3I I99N V116I | O11H1 M240V | O11H6 I107T | O11HC C156Y V240M | O12D2 S104F | O13C2 H6Q

CC1=NC(C)C(C)S1 (stereo not given)
inactive: O10R2 I170L | O10T2 I137M | O10V1 Q123R | O10X1 N4T R181S | O11G2 F3I I99N V116I | O11H1 M240V | O11H6 I107T | O11HC C156Y V240M | O12D2 S104F | O13C2 H6Q

Cc1cnc(C)c(C)n1
inactive: O10R2 I170L | O10T2 I137M | O10V1 Q123R | O10X1 N4T R181S | O11G2 F3I I99N V116I | O11H1 M240V | O11H6 I107T | O11HC C156Y V240M | O12D2 S104F | O13C2 H6Q

CC1=C(O)C(=O)OC1C (stereo not given)
inactive: O10R2 I170L | O10T2 I137M | O10V1 Q123R | O10X1 N4T R181S | O11G2 F3I I99N V116I | O11H1 M240V | O11H6 I107T | O11HC C156Y V240M | O12D2 S104F | O13C2 H6Q

CCC1OC(C)=C(O)C1=O (stereo not given)
inactive: O10R2 I170L | O10T2 I137M | O10V1 Q123R | O10X1 N4T R181S | O11G2 F3I I99N V116I | O11H1 M240V | O11H6 I107T | O11HC C156Y V240M | O12D2 S104F | O13C2 H6Q

CC1=C(O)C(=O)C(C)O1 (stereo not given)
inactive: O10R2 I170L | O10T2 I137M | O10V1 Q123R | O10X1 N4T R181S | O11G2 F3I I99N V116I | O11H1 M240V | O11H6 I107T | O11HC C156Y V240M | O12D2 S104F | O13C2 H6Q
